33 molecules from ChEMBL document CHEMBL1130339, “Structural analogues of the calanolide anti-HIV agents. Modification of the trans-10,11-dimethyldihydropyran-12-ol ring (ring C)” (J Med Chem, 1997) can be followed below.

The test system of series [1] is CEM-SS. Put plainly: Concentration required to protect CEM-SS cells from HIV-1 mediated uM. In kind it is functional, cell-based, Homo sapiens. A digest of the protocol: (§1)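 CEM-SS cells were infected with HIV-1 RF at MOI about 0.12 TCID50/cell for 4 h at 37 °C, then the virus supernatant was removed. Cells at 10^4/well were exposed to compound diluted from DMSO (maximum 100 µM) in triplicate wells. After 6 days at 37 °C, 5% CO2, viability was read with XTT. EC50 = concentration giving 50% protection from viral cytopathicity relative to infected controls.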

Series [2] concerns CEM-SS. Put plainly: Antiviral activity against HIV-1 determined by concentration which resulted in cytotoxicity of 50% of CEM-SS cell population relative to drug-free controls. The note with it: Homo sapiens. In kind it is functional, cell-based. The gist of the method: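 Cytotoxicity in uninfected CEM-SS cells (RPMI 1640, 10% heat-inactivated FCS, 25 mM HEPES, antibiotics; 37 °C, 5% CO2). Compounds dissolved in DMSO, diluted in medium, top concentration 100 µM, duplicate wells per concentration. 10^4 cells/well, 6-day incubation, viability by XTT dye. IC50 = concentration reducing cell growth by 50% of uninfected controls.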

Series [3] deals with CEM-SS. Put plainly: Concentration required to protect CEM-SS cells from HIV-1 mediated cytopathicity by 50% relative to drug-free controls was determined. In kind it is functional, cell-based, Homo sapiens. The gist of the method:
as §1
Background: Damage to the host cells serves as the signal in cytopathic effect assays.

Series [4] concerns the target Human immunodeficiency virus type 1 reverse transcriptase (Human immunodeficiency virus 1, UniProt Q72547). Kind of series: Inhibition of HIV-1 reverse transcriptase using a poly(rC):oligo(dG)12-18 template primer. A digest of the protocol:
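HIV-1 reverse transcriptase inhibition was measured with a poly(rC):oligo(dG)12-18 template:primer system.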

A short description of series [5]: Therapeutic Index (IC50/EC50). The gist of the method: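 Ratio of cytotoxic IC50 in uninfected CEM-SS cells to antiviral EC50 in HIV-1 RF-infected CEM-SS cells, both from 6-day XTT viability readings. Not determined when no EC50 was available.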

In general, EC50 refers to the concentration at which the effect is half-maximal. A lower EC50 goes with an effect from little substance. The term IC50 denotes the point on the concentration scale where inhibition reaches its midpoint. As to `CCCc1cc(=O)oc2c1c1c(c3oc(C)c(C)c(=O)c32)C=CC(C)(C)O1`, the EC50 result in series [1] is “Not Active”. Further, in series [2], the IC50 is more than 100 µM.
On to `CCCc1cc(=O)oc2c3c(c4c(c12)OC(C)(C)C=C4)O[C@H](C)C(C)(C)C3=O`, for which the EC50 in series [3] (Homo sapiens, CEM-SS) is more than 100000 nM. In addition, the IC50 in series [2] stood at 19 µM.
Regarding `CCCc1cc(=O)oc2c(C(=O)CC)c(OCC)c3c(c12)OC(C)(C)C=C3`, the concentration for a half-maximal effect (EC50) entry in series [1] is “Not Active”. This molecule also registered an IC50 in series [2] of 6.6 µM.
On the same counts, the results for `CCCc1cc(=O)oc2c3c(c4c(c12)OC(C)(C)C=C4)O[C@H](C)C(C)(C)[C@@H]3O` are “Not Active” and 20 µM.
For the molecule `CCCc1cc(=O)oc2c3c(c4c(c12)OC(C)(C)C=C4)OC(C)(C)[C@H](C)[C@@H]3O` (racemic), the EC50 in series [3] (Homo sapiens, CEM-SS) is more than 100000 nM. This molecule also registered an IC50 in series [2] of 21 µM.
`CCCc1cc(=O)oc2c3c(c4c(c12)OC(C)(C)C=C4)OC[C@H](C)[C@@H]3O` (racemic): the concentration giving a half-maximal response (EC50) came to 7200 nM in series [3] (Homo sapiens, CEM-SS) and 50 µM in series [4]. The molecule further showed an IC50 in series [2] of 22 µM. For the same molecule, in series [5], the TI came to 3.1 Ratio.
For the molecule `CCCc1cc(=O)oc2c(C(=O)C(C)C(C)(C)O)c(O)c3c(c12)OC(C)(C)C=C3` (racemic), the concentration for a half-maximal effect (EC50) entry in series [1] is listed as “Not Active”.
For the molecule `CCCc1cc(=O)oc2c3c(c4c(c12)OC(C)(C)C=C4)O[C@H](CC)[C@H](C)[C@H]3O` (racemic), the EC50 entry in series [1] was “Not Active”. In addition, in series [2], it took 21 µM to reach half-maximal inhibition (IC50).
As for `CCCc1cc(=O)oc2c3c(c4c(c12)OC(C)(C)C=C4)OC(C)(C)[C@H](C)[C@H]3O` (racemic), the EC50 in series [3] (Homo sapiens, CEM-SS) is 5700 nM; in series [4], 5 µM. The same molecule showed an IC50 in series [2] of 21 µM. Besides, the TI in series [5] was 3.7 Ratio.
For `CCCc1cc(=O)oc2c3c(c4c(c12)OC(C)(C)C=C4)OC[C@H](C)C3=O` (racemic), the EC50 result in series [1] was “Not Active”.
For `CCCc1cc(=O)oc2c3c(c4c(c12)OC(C)(C)C=C4)O[C@H](C(C)C)[C@@H](C)[C@@H]3O` (racemic), the EC50 entry in series [1] is reported as “Not Active”. In addition, the IC50 in series [2] worked out at 6.5 µM.
For `CCCc1cc(=O)oc2c3c(c4c(c12)OC(C)(C)C=C4)O[C@H](CC)[C@H](C)[C@@H]3O` (racemic) the same measures were “Not Active” and 12 µM.
Regarding `CCCc1cc(=O)oc2c3c(c4c(c12)OC(C)(C)C=C4)O[C@H](C)C(C)(C)[C@H]3O` (racemic), the concentration giving a half-maximal response (EC50) in series [3] (Homo sapiens, CEM-SS) is 2400 nM; in series [4] it was 32 µM. Also, the IC50 in series [2] was found to be 15 µM. This molecule also returned a TI in series [5] of 6.2 Ratio.
Turning to `CCCc1cc(=O)oc2c3c(c4c(c12)OC(C)(C)C=C4)O[C@H](CC)[C@@H](C)[C@H]3O` (racemic), the EC50 in series [3] (Homo sapiens, CEM-SS) turned out to be 1700 nM; in series [4], 2 µM. The molecule also displayed an IC50 in series [2] of 14 µM. In series [5], this molecule had a TI of 8.2 Ratio.
Regarding `CCCc1cc(=O)oc2c3c(c4c(c12)OC(C)(C)C=C4)OC[C@H](C)[C@H]3O` (racemic), the EC50 entry in series [1] is “Not Active”. Besides, the IC50 in series [2] is 22 µM.
Regarding `CCCc1cc(=O)oc2c3c(c4c(c12)OC(C)(C)C=C4)O[C@H](C)[C@H](C)[C@H]3O` (racemic), the EC50 in series [3] (Homo sapiens, CEM-SS) was more than 100000 nM. This molecule came in with an IC50 in series [2] of 20 µM.
In the case of `CCCc1cc(=O)oc2c3c(c4c(c12)OC(C)(C)C=C4)O[C@H](C)[C@@H](C)C3=O` (racemic), the EC50 in series [3] (Homo sapiens, CEM-SS) came out at 1200 nM; in series [4], 40 µM. In series [2], this molecule displayed an IC50 of 19 µM. Also, in series [5], the TI was determined as 16 Ratio.
As to `CCCc1cc(=O)oc2c(C(=O)C(C)(C)C(C)O)c(O)c3c(c12)OC(C)(C)C=C3` (racemic), in series [1], the EC50 entry is listed as “Not Active”. Also, inhibition in series [2] was half-maximal at 37 µM (IC50).
For `CCCc1cc(=O)oc2c3c(c4c(c12)OC(C)(C)C=C4)O[C@H](C(C)C)[C@@H](C)[C@H]3O` (racemic), in series [1], the concentration giving a half-maximal response (EC50) result is “Not Active”. Besides, in series [2], half-maximal inhibition (IC50) was put at 6.5 µM.
For the molecule `CCCc1cc(=O)oc2c3c(c4c(c12)OC(C)(C)C=C4)O[C@H](C(C)C)[C@H](C)[C@@H]3O` (racemic), the EC50 result in series [1] is given as “Not Active”. The IC50 in series [2] turned out to be 6.9 µM.
Turning to `CCCc1cc(=O)oc2c3c(c4c(c12)OC(C)(C)C=C4)O[C@H](C(C)C)[C@@H](C)C3=O` (racemic), the EC50 entry in series [1] is recorded as “Not Active”. Besides, in series [2], the IC50 amounted to 21 µM.
Consider `CCCc1cc(=O)oc2c(C(=O)[C@@H](C)[C@H](C)O)c(O)c3c(c12)OC(C)(C)C=C3` (racemic), for which the response in series [3] (Homo sapiens, CEM-SS) was half-maximal at 2300 nM (EC50). Further, the IC50 in series [2] is 22 µM. Further, the TI in series [5] was 9.6 Ratio.
For `CCCc1cc(=O)oc2c(C(=O)[C@H](C)[C@H](C)O)c(O)c3c(c12)OC(C)(C)C=C3` (racemic) the same measures were 6200 nM, 24 µM and 3.9 Ratio.
Turning to `CCCc1cc(=O)oc2c3c(c4c(c12)OC(C)(C)C=C4)OC(C)(C)[C@H](C)C3=O` (racemic), the EC50 entry in series [1] is recorded as “Not Active”. In addition, it took 2.4 µM to reach half-maximal inhibition in series [2] (IC50).
For `CCCc1cc(=O)oc2c3c(c4c(c12)OC(C)(C)C=C4)O[C@H](C)[C@H](C)C3=O` (racemic), the EC50 is 2800 nM in series [3] (Homo sapiens, CEM-SS) and more than 100 µM in series [4]. This molecule showed an IC50 in series [2] of 12 µM. The TI in series [5] worked out at 4.3 Ratio.
In the case of `CCCc1cc(=O)oc2c3c(c4c(c12)OC(C)(C)C=C4)OC(C)(C)CC3O` (racemic), the EC50 entry in series [1] is recorded as “Not Active”. For the same molecule, the IC50 in series [2] came to 11 µM.
Molecule `CCCc1cc(=O)oc2c3c(c4c(c12)OC(C)(C)C=C4)O[C@H](CC)[C@@H](C)C3=O` (racemic) gave an EC50 in series [3] (Homo sapiens, CEM-SS) of more than 100000 nM. In series [2], this molecule returned an IC50 of 18 µM.
For the molecule `CCCc1cc(=O)oc2c3c(c4c(c12)OC(C)(C)C=C4)OC[C@H](C)C31OCOCO1` (racemic), the EC50 entry in series [1] is reported as “Not Active”. Moreover, in series [2], half-maximal inhibition (IC50) required 6.3 µM.
Regarding `CCCc1cc(=O)oc2c(C(O)CC)c(OCC)c3c(c12)OC(C)(C)C=C3` (racemic), in series [1], the EC50 result is listed as “Not Active”. In addition, in series [2], the IC50 came to 16 µM.
`CCCc1cc(=O)oc2c3c(c4c(c12)OC(C)(C)C=C4)O[C@H](CC)[C@@H](C)[C@@H]3O` (racemic): the concentration giving a half-maximal response (EC50) in series [3] (Homo sapiens, CEM-SS) is 2000 nM; in series [4], 3.2 µM. The IC50 in series [2] is 18 µM. In series [5], the TI is 9 Ratio.
With `CCCc1cc(=O)oc2c3c(c4c(c12)OC(C)(C)C=C4)O[C@H](C)[C@@H](C)[C@@H]3O` (racemic) [CALANOLIDE A], the EC50 in series [3] (cem-ss) turned out to be 490 nM; in series [4], 0.97 µM. The molecule also displayed a TI in series [5] of 47 Ratio.
With `CCCc1cc(=O)oc2c3c(c4c(c12)OC(C)(C)C=C4)O[C@H](C)[C@H](C)[C@@H]3O` (racemic) [CALANOLIDE C], in series [1], the EC50 entry is listed as “Not Active”. For the same molecule, half-maximal inhibition in series [2] (IC50) was put at 18 µM.
As to `CCCc1cc(=O)oc2c3c(c4c(c12)OC(C)(C)C=C4)O[C@H](C)[C@@H](C)[C@@H]3O` [CALANOLIDE A], the EC50 in series [3] (Homo sapiens, CEM-SS) stood at 270 nM; in series [4], 0.32 µM. In addition, in series [2], the IC50 worked out at 23 µM. Moreover, in series [5], the TI is reported as 85 Ratio.
